Assays:
[1] = target: Xanthine dehydrogenase/oxidase (Bos taurus, UniProt P80457); experiment: Inhibition of bovine xanthine oxidase assessed as conversion of xanthine to uric acid by spectroscopic analysis
Summary of the method: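 XO suspended in 20 mM phosphate pH 7.5, added to xanthine (final 46 μM; final enzyme 39 μg/mL); uric acid formation followed at 295 nm for 5 min. Eleven inhibitor concentrations bracketing the IC50; rates by linear regression of absorbance vs time, fitted to a three-parameter logistic to give IC50.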

[2] = Antioxidant activity assessed as DPPH radical scavenging activity by measuring remaining DPPH level at 20 uM after 30 mins by plate reader analysis; format: physicochemical; conditions: 0.5 h
Summary of the method: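 DPPH (0.2 mM in ethanol, 50 μL freshly prepared) mixed with 150 μL test compound in ethanol, 5–50 μM range; 30 min at room temperature in dark; loss of absorbance at 517 nm read. Scavenging activity = (1 − A_test/A_control) × 100%, control lacking scavenger; reported activity taken at 20 µM compound.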

[3] = Cytoprotective activity against amyloid beta-induced oxidative stress in mouse Neuro2a cells assessed as cell viability at 250 uM after 6 hrs by MTT assay; format: functional; conditions: N2a, read-out: Activity
Summary of the method: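 Murine Neuro-2A cells in DMEM with 10% FBS and penicillin-streptomycin, 37°C, 5% CO2; trypsinized ≤1 min, seeded 2,000–4,000 cells/mL, 6 h. Then added 10 μL of 250 μM compound (stock), 15 μL of 833 μM Aβ 25–35 (stock), and MTT (5 mg/mL); 6 h, then SDS/DMF extraction buffer 6 h at 37°C in dark; A570 as percent of unstressed control.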

Xanthine dehydrogenase/oxidase, sequence (P80457 whole entry): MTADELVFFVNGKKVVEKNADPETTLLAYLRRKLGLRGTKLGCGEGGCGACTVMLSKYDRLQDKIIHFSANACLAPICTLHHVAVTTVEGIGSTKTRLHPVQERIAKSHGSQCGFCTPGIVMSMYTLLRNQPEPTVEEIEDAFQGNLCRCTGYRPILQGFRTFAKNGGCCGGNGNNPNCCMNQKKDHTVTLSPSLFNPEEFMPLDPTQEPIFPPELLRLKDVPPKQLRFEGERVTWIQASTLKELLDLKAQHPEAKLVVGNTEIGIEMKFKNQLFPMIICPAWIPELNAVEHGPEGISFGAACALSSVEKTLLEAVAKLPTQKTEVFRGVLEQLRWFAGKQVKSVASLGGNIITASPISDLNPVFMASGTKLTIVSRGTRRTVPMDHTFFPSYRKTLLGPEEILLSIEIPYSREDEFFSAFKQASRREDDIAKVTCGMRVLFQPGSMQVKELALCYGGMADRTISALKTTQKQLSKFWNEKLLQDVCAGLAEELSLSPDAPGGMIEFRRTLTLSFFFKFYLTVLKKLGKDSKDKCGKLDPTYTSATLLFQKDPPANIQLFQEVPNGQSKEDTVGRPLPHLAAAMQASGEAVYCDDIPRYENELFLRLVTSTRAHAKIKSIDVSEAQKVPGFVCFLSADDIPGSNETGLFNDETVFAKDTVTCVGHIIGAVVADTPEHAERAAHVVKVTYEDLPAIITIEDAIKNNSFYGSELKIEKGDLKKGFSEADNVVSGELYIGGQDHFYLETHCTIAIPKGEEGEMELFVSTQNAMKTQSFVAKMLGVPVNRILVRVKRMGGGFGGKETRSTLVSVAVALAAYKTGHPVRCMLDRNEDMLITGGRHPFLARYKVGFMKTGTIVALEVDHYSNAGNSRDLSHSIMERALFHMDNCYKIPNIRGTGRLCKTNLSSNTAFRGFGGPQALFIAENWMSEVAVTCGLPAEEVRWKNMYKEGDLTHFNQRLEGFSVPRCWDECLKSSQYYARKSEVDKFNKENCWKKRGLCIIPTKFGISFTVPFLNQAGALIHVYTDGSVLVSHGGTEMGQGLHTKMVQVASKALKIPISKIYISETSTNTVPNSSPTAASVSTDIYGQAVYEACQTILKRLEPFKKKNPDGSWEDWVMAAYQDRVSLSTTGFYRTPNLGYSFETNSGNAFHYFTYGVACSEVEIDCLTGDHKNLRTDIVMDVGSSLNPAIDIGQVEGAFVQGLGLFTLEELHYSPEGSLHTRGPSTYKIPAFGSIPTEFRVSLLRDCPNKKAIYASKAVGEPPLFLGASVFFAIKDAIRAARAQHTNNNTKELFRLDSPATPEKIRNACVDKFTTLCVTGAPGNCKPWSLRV

IC50 ([1]; read-out: IC50) [µM] | Activity [2] [%] | IC50 [1] | Structure (SMILES) | viability at 250 µM [3] [%]
27 | 0.5 | – | O=C(/C=C/c1cccc(O)c1)c1ccc(O)cc1O | 6.9
17 | 91 | – | O=C(/C=C/c1ccc(O)c(O)c1)c1cc(O)ccc1O | 46
5.3 | 82 | – | O=C(/C=C/c1ccc(O)c(O)c1)c1cccc(O)c1 | 35
53 | 90 | – | O=C(/C=C/c1ccc(O)c(O)c1)c1ccccc1 | 4.3
– | -0.6 | Not Active | O=C(/C=C/c1ccccc1O)c1ccccc1 | 3
6.5 | 84 | – | O=C(/C=C/c1ccc(O)c(O)c1)c1cc(O)cc(O)c1 | 26
1.2 | 92 | – | O=C(/C=C/c1ccc(O)c(O)c1)c1ccc(O)c(O)c1O | 118
3 | 77 | – | O=C(/C=C/c1ccc(O)c(O)c1)c1ccc(O)c(O)c1 | 40
– | 0.2 | Not Active | O=C(/C=C/c1ccccc1)c1cccc(O)c1 | 5.9
4.3 | 42 | – | O=C(/C=C/c1ccc(O)c(O)c1)c1ccc(O)cc1 | 28
35 | 90 | – | O=C(/C=C/c1ccc(O)c(O)c1)c1c(O)cccc1O | 28
93 | 70 | – | O=C(/C=C/c1cccc(O)c1O)c1ccc(O)c(O)c1 | 46
8.6 | 86 | – | O=C(/C=C/c1cc(O)ccc1O)c1ccc(O)c(O)c1 | 70
5.5 | 82 | – | O=C(/C=C/c1ccc(O)c(O)c1O)c1ccc(O)c(O)c1O | 91
18 | 57 | – | O=C(/C=C/c1ccc(O)c(O)c1O)c1ccc(O)c(O)c1 | 51
– | -3 | Not Active | O=C(/C=C/c1ccccc1)c1ccc(O)cc1O [2',4'-DIHYDROXYCHALCONE] | 3.9
– | -1.4 | Not Active | O=C(/C=C/c1ccccc1)c1ccc(O)cc1 [4'-HYDROXYCHALCONE] | 1.4
290 | -9.1 | – | O=C(/C=C/c1ccc(O)cc1)c1ccccc1 [4-HYDROXYCHALCONE] | 0
1.3 | 90 | – | O=C(/C=C/c1ccc(O)c(O)c1)c1ccc(O)cc1O [BUTEIN] | 71

Structure (SMILES) | IC50 ([1]; read-out: IC50) [µM] | Activity [2] [%] | IC50 [1] | viability at 250 µM [3] [%]
O=C(/C=C/c1ccccc1)c1ccccc1O [2'-HYDROXYCHALCONE] | – | 6.7 | Not Active | 1.7

Source: ChEMBL document CHEMBL3751756, “Hydroxylated chalcones with dual properties: Xanthine oxidase inhibitors and radical scavengers” (Bioorg Med Chem, 2016)
